Converted amounts (≈) assume the structure as drawn.
Assays:
[1] = system: RAW264.7; assay: Antiinflammatory activity in LPS-stimulated mouse RAW264.7 cells assessed as inhibition of TNFalpha formation at 30 uM pretreated 1 hr before LPS challenge measured after 24 hrs by enzyme immunoassay; format: functional
In short: (§1)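 RAW 264.7 cells, 2 × 10⁵ per well in DMEM with 5% FCS and penicillin/streptomycin, adhered overnight. Pretreated 1 h at 37 °C with drug (0.5% DMSO vehicle; dexamethasone reference), then LPS (E. coli 0111:B4) 1 μg/mL for 24 h. TNF-α in the collected medium, stored at −70 °C, quantified by EIA kit.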

[2] = system: N9; assay: Antiinflammatory activity in LPS/IFN-gamma-stimulated mouse N9 cells assessed as inhibition of TNFalpha formation at 30 uM pretreated 1 hr before LPS/IFNgamma challenge measured after 24 hrs by enzyme immunoassay
[3] = Cytotoxicity against mouse 212 cells after 6 days by MTT assay; format: functional; settings: 144 h, read-out: ED50 (the source's name)
In short: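 Ha-ras-transformed NIH/3T3 line (212), kept in MEM alpha with 10% calf serum and antibiotics. Assay medium had 10 mM HEPES pH 7.3. (1–3) × 10³ cells seeded, attached 6 h, then exposed to a range of drug concentrations for 6 days at 37 °C. MTT 4 h, DMSO solubilisation, A550.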

[4] = system: RAW264.7; assay: Antiinflammatory activity in LPS-stimulated mouse RAW264.7 cells assessed as inhibition of TNFalpha formation at 10 uM pretreated 1 hr before LPS challenge measured after 24 hrs by enzyme immunoassay; format: functional; in short: as §1
[5] = system: N9; assay: Antiinflammatory activity in LPS/IFN-gamma-stimulated mouse N9 cells assessed as inhibition of TNFalpha formation at 10 uM pretreated 1 hr before LPS/IFNgamma challenge measured after 24 hrs by enzyme immunoassay
[6] = system: HT-3; assay: Cytotoxicity against human HT3 cells after 6 days by MTT assay; format: functional; settings: HT-3, 144 h, read-out: ED50 (the source's name)
In short: (§2)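 Cells grown in DMEM with 10% FBS, 2 mM glutamine and penicillin/streptomycin. (1–3) × 10³ cells seeded per well, attached 6 h, then given fresh medium with 10 mM HEPES pH 7.3 and a range of drug concentrations at 37 °C, CO₂, for 6 days. MTT (1 mg/mL in PBS) added for 4 h, formazan dissolved in DMSO, absorbance read at 550 nm.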

[7] = system: T-24; assay: Cytotoxicity against human T24 cells after 6 days by MTT assay; format: functional; settings: T-24, 144 h, read-out: ED50 (the source's name); in short: as §2
[8] = system: Ca-Ski; assay: Cytotoxicity against human CaSki cells after 6 days by MTT assay; format: functional; settings: 144 h, read-out: ED50 (the source's name); in short: as §2
[9] = system: SiHa; assay: Cytotoxicity against human SiHa cells after 6 days by MTT assay; format: functional; settings: 144 h, read-out: ED50 (the source's name); in short: as §2
[10] = Cytotoxicity against human PLC/PRF/5 cells after 6 days by MTT assay; format: functional; settings: PLC-PRF-5, 144 h, read-out: ED50 (the source's name); in short: as §2

SMILES | inhibition at 30 µM [1] | inhibition at 30 µM [2] | EC50 [3] | inhibition at 10 µM [4] | inhibition at 10 µM [5] | also measured
CO[C@@H]1[C@@H](O)[C@H](O[C@H]2CC[C@@]3(C)C(=CC[C@@H]4C(=O)O[C@@H]5CO[C@]6(C)OC=C(CC[C@@H]43)[C@H]56)C2)O[C@H](C)[C@H]1O[C@H]1C[C@H](OC)[C@@H](O[C@H]2C[C@H](OC)[C@H](O)[C@@H](C)O2)[C@H](C)O1 | 33.7% | 30.9% | 0.96 µg/mL (≈ 1.19 µM) |  |  | 
CO[C@@H]1[C@@H](O)[C@H](O[C@H]2CC[C@@]3(C)C(=CC[C@@H]4C(=O)O[C@@H]5CO[C@]6(C)OC=C(CC[C@@H]43)[C@H]56)C2)O[C@H](C)[C@H]1O |  |  |  | 29.5% | 3.2% | 
CO[C@@H]1[C@@H](O)[C@H](O[C@H]2CC[C@@]3(C)C(=CC[C@@H]4C(=O)O[C@@H]5CO[C@]6(C)OC(=O)/C(=C/C[C@@H]43)[C@H]56)C2)O[C@H](C)[C@H]1O[C@H]1C[C@H](OC)[C@@H](O[C@H]2C[C@H](OC)[C@H](O)[C@@H](C)O2)[C@H](C)O1 [ATRATOGLAUCOSIDE B] |  |  | > 4 µg/mL |  |  | EC50 [6]: > 4 µg/mL; EC50 [7]: > 4 µg/mL; EC50 [8]: > 4 µg/mL; EC50 [9]: > 4 µg/mL; EC50 [10]: > 4 µg/mL
CC(=O)c1ccc(O)c(O)c1 | -29.2% | -21.5% |  |  |  | 
C[C@@H]1C[C@H]2[C@@H]3CCC4=CC(=O)C=C[C@]4(C)[C@@]3(F)[C@@H](O)C[C@]2(C)[C@@]1(O)C(=O)CO [DEXAMETHASONE] |  |  |  | 49.9% | 82% | 
COc1cc(C(C)=O)ccc1O [APOCYNIN] | -19.8% | -22.6% |  |  |  | 

— ChEMBL document CHEMBL1150836, “Bioactive constituents of the roots of Cynanchum atratum” (2001)
